Here are results for 4 molecules from ChEMBL document CHEMBL1154645, “Aza-peptidyl Michael acceptor and epoxide inhibitors--potent and selective inhibitors of Schistosoma mansoni and Ixodes ricinus legumains (asparaginyl endopeptidases)” (J Med Chem, 2009).

Assay [1] in a line: Inhibition of Schistosoma mansoni asparaginyl endopeptidase. To be noted: read-out: IC50. In a few lines:
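Recombinant S. mansoni legumain zymogen expressed in Pichia pastoris and activated before use. Assay buffer was 0.1 M citrate-phosphate with 4 mM DTT at pH 6.8, with under 1% DMSO. The substrate was Cbz-Ala-Ala-[…]-AMC at a final 10 μM, and activity was read as AMC release.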

In another assay the target is T1, Legumain-like protease (Ixodes ricinus, UniProt Q6PRC7).
T1 sequence (Q6PRC7 whole entry): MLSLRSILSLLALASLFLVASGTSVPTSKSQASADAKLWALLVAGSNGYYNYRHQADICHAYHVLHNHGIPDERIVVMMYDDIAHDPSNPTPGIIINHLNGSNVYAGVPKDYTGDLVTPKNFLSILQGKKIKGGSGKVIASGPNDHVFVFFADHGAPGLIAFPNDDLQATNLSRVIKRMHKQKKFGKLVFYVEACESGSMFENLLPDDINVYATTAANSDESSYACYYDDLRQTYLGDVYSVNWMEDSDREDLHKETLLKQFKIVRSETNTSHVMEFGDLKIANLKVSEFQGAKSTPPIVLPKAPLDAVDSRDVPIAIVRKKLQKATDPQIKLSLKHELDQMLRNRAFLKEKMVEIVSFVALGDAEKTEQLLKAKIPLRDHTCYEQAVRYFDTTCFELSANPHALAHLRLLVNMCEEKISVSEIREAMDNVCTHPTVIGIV
Kind of assay: Inhibition of Ixodes ricinus asparaginyl endopeptidases. To be noted: read-out: IC50. In a few lines:
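Recombinant I. ricinus legumain zymogen expressed in Pichia pastoris, then activated. Substrate: Cbz-Ala-Ala-[…]-AMC at 10 μM final, with fluorogenic AMC release as the read-out.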

Molecules are shown by their SMILES.

As to `CC(NC(=O)N1CCN(C(=O)OC(C)(C)C)CC1)C(=O)N[C@@H](C)C(=O)NN(CC(N)=O)C(=O)[C@H]1O[C@@H]1C(=O)N(Cc1ccccc1)Cc1ccccc1` (single isomer, unassigned), the IC50 in assay [1] was determined as 80 nM; at Legumain-like protease, 270 nM.

Consider `CC(NC(=O)N1CCOCC1)C(=O)N[C@@H](C)C(=O)NN(CC(N)=O)C(=O)[C@H]1O[C@@H]1C(=O)NCc1cccc2ccccc12` (single isomer, unassigned), for which the IC50 in assay [1] came out at 60 nM; at Legumain-like protease it was 6 nM.

`CC(NC(=O)N1CCOCC1)C(=O)N[C@@H](C)C(=O)NN(CC(N)=O)C(=O)[C@H]1O[C@@H]1C(=O)N(Cc1ccccc1)Cc1ccccc1` (single isomer, unassigned): the 50% inhibitory concentration (IC50) in assay [1] came out at 90 nM; at Legumain-like protease it was 1.7 nM.

Turning to `CC(NC(=O)N1CCNCC1)C(=O)N[C@@H](C)C(=O)NN(CC(N)=O)C(=O)[C@H]1O[C@@H]1C(=O)N(Cc1ccccc1)Cc1ccccc1` (single isomer, unassigned), the values for the concentration for half-maximal inhibition (IC50) (in assay [1]; on Legumain-like protease) were 150 nM and 11 nM, respectively.
